From PubChem BioAssay AID1738 (Vanderbilt High Throughput Screening Facility, 2009)
Records with an inconclusive call do not appear. Activity calls are given as the source filed them.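 How the source made its calls: active means dose curve fitted or showing a partial trend in at least two of three replicates; inactive means fewer than two replicates fitted or trending.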

test system: parental HEK293, Na-free buffer, Tl+ flux FluoZin2; assay: parental HEK thallium flux modulation in sodium-free buffer, dose response, counter-screen for KCC2 modulator project, HEK cells, counterscreen 3 (AID 1738)
Procedure, shortened: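 System: parental HEK cells loaded with FluoZin2-AM thallium-sensitive dye. Buffer or medium: Sodium-free N-methylglucamine chloride buffer, FluoZin2-AM at 0.5 µM. Also added: thallium stimulus, pH 7.3. Compound: 11-point threefold dilution series, top dose 30 µM. Technique: kinetic fluorescence, 480 nm excitation, 540 nm emission. Benchmarks: 2 mM bumetanide, positive.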

Compound | EC50
COc1ccccc1N1CCN(C(=S)NC(=O)/C=C/c2ccccc2)CC1 | 1.14 µM (inactive)
CNC(=O)C(=O)Nc1nc(C23CC4CC(CC(C4)C2)C3)cs1 | 0.0611 µM
O=C(NC(=S)Nc1nc(-c2cccc([N+](=O)[O-])c2)cs1)c1cc(Cl)ccc1Cl | 22.4 µM (inactive)
NC(=S)N=Nc1c(O)n(Cc2ccccc2)c2ccccc12 | 0.0719 µM (inactive)
O=C1OC(c2ccc(O)cc2)(c2ccc(O)cc2)c2ccccc21 | 15.4 µM (inactive)
COc1ccc(N2C(=S)N=C(Nc3cccc(C)c3)C23CCCCC3)cc1 | 0.92 µM
Oc1ccccc1/C=N/Nc1nc2ccccc2o1 | 9.46 µM (inactive)
Cc1onc(-c2ccccc2Cl)c1C(=O)NC(=S)Nc1ccc(C(C)C)cc1 | 0.262 µM
N=C1SCC(=O)N1c1ncc(Cc2cccc(Cl)c2)s1 | 4.43 µM (inactive)
COC(=O)[C@@H](NC(=O)O[C@@H]1C(=O)c2ccc(OC)cc2O[C@H]1c1cccc(C(F)(F)F)c1)C(C)C | 8.16 µM (inactive)
CC(C)c1ccc(OCC(=O)NNC(=O)c2cnccn2)cc1 | 16.4 µM (inactive)
CCOc1cccc(C(=O)NC(=S)Nc2cccc(C)c2)c1 | 0.345 µM
Fc1cccc(F)c1/C=N/NC(=S)Nc1cccnc1 | 8.33 µM (inactive)
COc1cc(NC(=S)NC(=O)c2ccco2)ccc1NC(=O)C(C)C | 3.63 µM (inactive)
O=c1c2ccccc2[nH]c(=S)n1CCN1CCC(=C(c2ccc(F)cc2)c2ccc(F)cc2)CC1 | 4.82 µM (inactive)
